Converted amounts (≈) assume the structure as drawn. The source made the active and inactive calls. No cut-off for these calls is given here.

In one series the target is Carbonic anhydrase 9 (Homo sapiens, UniProt Q16790). Put plainly: Inhibition of carbonic anhydrase 9 (unknown origin) preincubated for 15 mins by stopped flow CO2 hydration assay.
The subject of another series is MDA-MB-231. Put plainly: Cytotoxicity against human MDA-MB-231 cells after 48 hrs by MTT assay. As to conditions: MDA-MB-231, 48 h.
The subject of series [1] is COLO 205. Put plainly: Cytotoxicity against human COLO205 cells after 48 hrs by MTT assay. As to conditions: COLO 205, 48 h.
The subject of a further series is DU-145. Put plainly: Cytotoxicity against human DU145 cells after 48 hrs by MTT assay. Particulars: DU-145, 48 h.
Series [2] has as its system Mus musculus. Put plainly: Toxicity in Swiss albino mouse DLA-induced solid tumor model assessed as increase in body weight at 50 mg/kg, po administered on days 3rd, 5th, 7th, 10th, 12th, and 14th of tumor inoculation measured on day 30 (reference value: 13.79%). In kind it is organism-based. Further details: dose 50 mg/kg, route oral. As to conditions: in vivo.
Series [3] relates to COLO 205. Put plainly: Induction of apoptosis in human COLO205 cells assessed as nuclear condensation at IC50 after 48 hrs using Hoechst 33258 staining by fluorescence microscopic analysis. Format: functional, cell-based. In a few lines: (§1)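 COLO-205 cells plated at 10⁵ cells/ml and grown to 70-80% confluency, then treated for 48 h. Fixed in 4% formaldehyde for 30 min at RT and stained with Hoechst 33258 for 15 min at RT. After three PBS washes, examined by inverted fluorescence microscopy (ex 340-380 nm, em 465 nm) against untreated control cells.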

Series [4] has as its system COLO 205. Description: Induction of apoptosis in human COLO205 cells assessed as chromatin condensation at IC50 after 48 hrs using acridine orange and ethidium bromide staining by fluorescence microscopic analysis. Format: functional, cell-based. A digest of the protocol:
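COLO-205 cells seeded at 10⁵ cells/ml, grown 24 h, then treated for 48 h. Cells collected by trypsinization, centrifuged at 129 g for 5 min, and washed with PBS. Stained with a 1:1 acridine orange/ethidium bromide mix and examined by fluorescence microscopy against control cells.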

The subject of series [5] is COLO 205. Put plainly: Induction of apoptosis in human COLO205 cells assessed as DNA fragmentation at IC50 after 48 hrs using Hoechst 33258 staining by fluorescence microscopic analysis. In kind it is functional, cell-based. A digest of the protocol:
as §1

For series [6], the system named is Mus musculus. Description: Antitumor activity in Swiss albino mouse DLA-induced solid tumor model assessed as reduction in tumor volume at 50 mg/kg, po administered on days 3rd, 5th, 7th, 10th, 12th, and 14th of tumor inoculation measured on day 30. In kind it is functional. Further details: scale not given: the % may be the effect or the level left. A digest of the protocol: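 Male Swiss albino mice (6-8 weeks, 29 ± 2 g) received DLA cells, 1 × 10⁶/mouse, subcutaneously into the right hind limb. Dosing by mouth in 0.25% CMC suspension. A vernier caliper gave tumor diameter every third day from day 3, and V = 4/3πr₁²×r₂. Percent inhibition is against vehicle control on day 30. Six mice per group.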

In turn, `NS(=O)(=O)c1ccc(N2C(=O)CSC2c2ccccc2F)cc1` (stereo not given) had a Ki on Carbonic anhydrase 9 of 0.0444 µM. Also, the IC50 turned out to be 25.9 mg/L (≈ 73.4 µM) in the series on MDA-MB-231, 34.7 mg/L (≈ 98.4 µM) with COLO 205 [1] and 38.6 mg/L (≈ 110 µM) in the series with DU-145.
For `NS(=O)(=O)c1ccc(N2C(=O)CSC2c2ccccc2)cc1` (stereo not given) the same measures were 0.0212 µM, 23.9 mg/L (≈ 71.4 µM), 30.6 mg/L (≈ 91.5 µM) and 39.2 mg/L (≈ 117 µM).
For `NS(=O)(=O)c1ccc(N2C(=O)CSC2c2cccc(F)c2)cc1` (stereo not given), in that order: 0.0531 µM, 21.4 mg/L (≈ 60.6 µM), 29.8 mg/L (≈ 84.7 µM) and 39.1 mg/L (≈ 111 µM).
For `NS(=O)(=O)c1ccc(N2C(=O)CSC2c2ccc(F)cc2)cc1` (stereo not given) the same measures were 0.0374 µM, 22.7 mg/L (≈ 64.4 µM), 31.4 mg/L (≈ 89 µM) and 37.1 mg/L (≈ 105 µM).
For `NS(=O)(=O)c1ccc(N2C(=O)CSC2c2ccc(Br)cc2)cc1` (stereo not given), the affinity at Carbonic anhydrase 9, expressed as Ki, was 0.0135 µM. Moreover, the IC50 in the series on MDA-MB-231 amounted to 17.5 mg/L (≈ 42.3 µM); in the series on COLO 205 [1] it was 23.1 mg/L (≈ 55.8 µM); in the series on DU-145 it was 35.1 mg/L (≈ 84.9 µM).
For `NS(=O)(=O)c1ccc(N2C(=O)CSC2c2ccccc2Br)cc1` (stereo not given) the same measures were 0.0092 µM, 20.6 mg/L (≈ 49.9 µM), 27.5 mg/L (≈ 66.5 µM) and 35 mg/L (≈ 84.7 µM).
For `NS(=O)(=O)c1ccc(N2C(=O)CSC2c2ccc(Cl)cc2)cc1` (stereo not given) the same measures were 0.0047 µM, 7.16 mg/L (≈ 19.4 µM), 15.4 mg/L (≈ 41.7 µM) and 29.3 mg/L (≈ 79.4 µM).
For `NS(=O)(=O)c1ccc(N2C(=O)CSC2c2cccc(Br)c2)cc1` (stereo not given) the same measures were 0.0194 µM, 12.4 mg/L (≈ 30 µM), 16.9 mg/L (≈ 40.9 µM) and 30.1 mg/L (≈ 72.9 µM).
With `NS(=O)(=O)c1ccc(N2C(=O)CSC2c2ccccc2Cl)cc1` (stereo not given), the Ki on Carbonic anhydrase 9 turned out to be 0.0077 µM. Besides, the IC50 amounted to 13.6 mg/L (≈ 36.8 µM) with MDA-MB-231, 19.5 mg/L (≈ 52.9 µM) in the series with COLO 205 [1] and 33.3 mg/L (≈ 90.2 µM) in the series on DU-145.
Regarding `NS(=O)(=O)c1ccc(N2C(=O)CSC2c2cccc(Cl)c2)cc1` (stereo not given), the Activity with Mus musculus [2] stood at 4.09%; with Mus musculus [6], 64.83%. The outcome in the series on COLO 205 [3], with COLO 205 [4] and with COLO 205 [5] was Active. This molecule yielded a Ki at Carbonic anhydrase 9 of 0.0022 µM. In addition, the results for the IC50 in the series with MDA-MB-231, in the series with COLO 205 [1] and with DU-145 were 5.81 mg/L (≈ 15.8 µM), 5.03 mg/L (≈ 13.6 µM) and 23.9 mg/L (≈ 64.9 µM), respectively.

For the origin of these results see ChEMBL document CHEMBL2407083, “Design and synthesis of novel 4-(4-oxo-2-arylthiazolidin-3-yl)benzenesulfonamides as selective inhibitors of carbonic anhydrase IX over I and II with potential anticancer activity” (Eur J Med Chem, 2013).
